Measurements taken from ChEMBL document CHEMBL3102796.
pIC50: −log10 of the molar value.

Columns and labels:
[1] = tested on: Influenza A virus; assay: Antiviral activity against Influenza A virus A/Hong Kong/8/1968 (H3N2) infected in MDCK cells assessed as reduction in virus plaque formation after 5 days; type: functional, organism-based; conditions: 120 h
Summary of the method: (§1)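 MDCK cells were seeded at 1×10^6 per well and inoculated with virus at confluence. Serial ten-fold dilutions of inhibitor were added in an overlay of serum-free DMEM with 0.6% agarose and 1 µg/mL TPCK-treated trypsin. The overlay was removed after 5 days, and cells were fixed with 70% ethanol and stained with 0.2% crystal violet.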

[2] = tested on: Influenza A virus; assay: Antiviral activity against Influenza A virus A/California/07/2009 (H1N1) infected in MDCK cells assessed as reduction in virus plaque formation after 5 days; type: functional, organism-based; conditions: 120 h; summary of the method: as §1
[3] = biological target: T1, Neuraminidase (Influenza A virus, UniProt B4URF0); assay: Inhibition of Influenza A virus A/Hong Kong/8/1968 (H3N2) neuraminidase using MUNANA as substrate preincubated for 30 mins measured after 2 hrs
T1 sequence (B4URF0 whole entry): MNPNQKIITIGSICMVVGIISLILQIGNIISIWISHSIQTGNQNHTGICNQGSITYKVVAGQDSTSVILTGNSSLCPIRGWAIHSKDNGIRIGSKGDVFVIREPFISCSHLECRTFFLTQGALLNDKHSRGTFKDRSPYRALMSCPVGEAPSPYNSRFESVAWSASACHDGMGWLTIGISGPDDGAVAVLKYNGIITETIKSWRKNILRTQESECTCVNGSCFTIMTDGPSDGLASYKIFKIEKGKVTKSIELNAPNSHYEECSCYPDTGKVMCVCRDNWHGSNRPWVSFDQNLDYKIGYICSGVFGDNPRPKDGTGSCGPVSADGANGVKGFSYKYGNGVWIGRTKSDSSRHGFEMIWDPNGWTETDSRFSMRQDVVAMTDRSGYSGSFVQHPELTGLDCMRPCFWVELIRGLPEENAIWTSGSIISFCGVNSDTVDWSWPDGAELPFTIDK

[4] = biological target: T1, Neuraminidase; assay: Inhibition of Influenza A virus H5N1 neuraminidase using MUNANA as substrate preincubated for 30 mins measured after 2 hrs
[5] = biological target: T1, Neuraminidase; assay: Inhibition of Influenza A virus H3N2 neuraminidase using MUNANA as substrate preincubated for 30 mins measured after 2 hrs
[6] = biological target: T1, Neuraminidase; assay: Inhibition of Influenza A virus A/California/07/2009 (H1N1) neuraminidase using MUNANA as substrate preincubated for 30 mins measured after 2 hrs

SMILES	pIC50 [1]	pIC50 [2]	pIC50 [3]	pIC50 [4]	pIC50 [5]	pIC50 [6]
CCOC(=O)C1=C[C@@H](OC(CC)CC)[C@H](NC(C)=O)[C@@H](N)C1 [OSELTAMIVIR]	9.00	9.00				
CC(=O)N[C@H]1[C@H]([C@H](O)[C@H](O)CO)OC(SCCCCCCSC2(C(=O)O)C[C@H](NC(=N)N)[C@@H](NC(C)=O)[C@H]([C@H](O)[C@H](O)CO)O2)(C(=O)O)C[C@@H]1NC(=N)N (stereo not given in full)	8.00	6.00	6.60	6.70	5.38	6.59
CC(=O)N[C@H]1[C@H]([C@H](O)[C@H](O)CO)OC(SCCOCCOCCOCCOCCSC2(C(=O)O)C[C@H](NC(=N)N)[C@@H](NC(C)=O)[C@H]([C@H](O)[C@H](O)CO)O2)(C(=O)O)C[C@@H]1NC(=N)N (stereo not given in full)	8.00	6.00	6.00	5.96	5.00	5.92
CC(=O)N[C@H]1[C@H]([C@H](O)[C@H](O)CO)OC(SCCCCCCS)(C(=O)O)C[C@@H]1NC(=N)N (stereo not given in full)	6.00	5.00	6.26	7.00	6.00	6.10
CC(=O)N[C@H]1[C@H]([C@H](O)[C@H](O)CO)OC(SCCCCCCCCCCCCSC2(C(=O)O)C[C@H](N)[C@@H](NC(C)=O)[C@H]([C@H](O)[C@H](O)CO)O2)(C(=O)O)C[C@@H]1N (stereo not given in full)	6.00	4.00	4.82	4.51	4.40	4.96
CC(=O)N[C@H]1[C@H]([C@H](O)[C@H](O)CO)OC(SCCCCCCCCCCCCSC2(C(=O)O)C[C@H](NC(=N)N)[C@@H](NC(C)=O)[C@H]([C@H](O)[C@H](O)CO)O2)(C(=O)O)C[C@@H]1NC(=N)N (stereo not given in full)	7.00	6.00	6.30	6.14	4.92	6.10
CC(=O)N[C@H]1[C@H]([C@H](O)[C@H](O)CO)OC(SCCOCCOCCOCCOCCOCCSC2(C(=O)O)C[C@H](N)[C@@H](NC(C)=O)[C@H]([C@H](O)[C@H](O)CO)O2)(C(=O)O)C[C@@H]1N (stereo not given in full)	6.00	4.00	4.48	4.07	3.67	4.35
CC(=O)N[C@H]1[C@H]([C@H](O)[C@H](O)CO)OC(SCCOCCOCCOCCOCCSC2(C(=O)O)C[C@H](N)[C@@H](NC(C)=O)[C@H]([C@H](O)[C@H](O)CO)O2)(C(=O)O)C[C@@H]1N (stereo not given in full)	6.00	4.00	4.68	4.19	3.75	4.44
CC(=O)N[C@H]1[C@H]([C@H](O)[C@H](O)CO)OC(SCCCCCCS)(C(=O)O)C[C@@H]1N (stereo not given in full)	5.00	< 4.00	4.19	3.90	3.75	4.25
CC(=O)N[C@H]1[C@H]([C@H](O)[C@H](O)CO)OC(SCCCCCCSC2(C(=O)O)C[C@H](N)[C@@H](NC(C)=O)[C@H]([C@H](O)[C@H](O)CO)O2)(C(=O)O)C[C@@H]1N (stereo not given in full)	6.00	4.00	4.94	4.70	4.49	5.00
CC(=O)N[C@H]1[C@H]([C@H](O)[C@H](O)CO)OC(SCCOCCOCCOCCSC2(C(=O)O)C[C@H](NC(=N)N)[C@@H](NC(C)=O)[C@H]([C@H](O)[C@H](O)CO)O2)(C(=O)O)C[C@@H]1NC(=N)N (stereo not given in full)	7.00	6.00	5.75	5.60	5.00	5.62
CC(=O)N[C@H]1[C@H]([C@H](O)[C@H](O)CO)OC(SCCOCCOCCOCCSC2(C(=O)O)C[C@H](N)[C@@H](NC(C)=O)[C@H]([C@H](O)[C@H](O)CO)O2)(C(=O)O)C[C@@H]1N (stereo not given in full)	6.00	4.00	4.96	4.55	4.41	5.01
CC(=O)N[C@H]1[C@H]([C@H](O)[C@H](O)CO)OC(C(=O)O)=C[C@@H]1NC(=N)N [ZANAMIVIR]	9.00	8.00				
